Measurements published in ChEMBL document CHEMBL2390822, “Bioactive terpenoids from the fruits of Aphanamixis grandifolia” (J Nat Prod, 2013).
Active and inactive are the calls of the source. The rule behind the calls is not given here.

Key:
Sitobion avenae = assay: Insecticidal activity against second-instar larva of Sitobion avenae infected in cabbage leaves assessed as mortality after 5 days by leaf-disc method; assay type: functional
Diabrotica balteata = assay: Insecticidal activity against Diabrotica balteata infected in cabbage leaves assessed as mortality after 5 days by leaf-disc method; assay type: functional
P388 = assay: Cytotoxicity against mouse P388 cells; assay type: functional; settings: read-out: ED50 (the source's name)
SMMC-7721 = assay: Cytotoxicity against human SMMC7721 cells after 72 hrs by MTT assay; assay type: functional, cell-based
How it was run: (§1)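 Human tumour cell panel (HL-60, Bel7402, HepG2, SMMC-7721) with doxorubicin as the positive control.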

HepG2 = assay: Cytotoxicity against human HepG2 cells after 72 hrs by MTT assay; assay type: functional, cell-based; how it was run: as §1
Caenorhabditis elegans = assay: Insecticidal activity against fourth-instar larva of Caenorhabditis elegans assessed as mortality after 5 days; assay type: functional, organism-based
Plutella xylostella = assay: Insecticidal activity against Plutella xylostella infected in cabbage leaves assessed as mortality after 5 days by leaf-disc method; assay type: functional, organism-based

| SMILES | Activity (Sitobion avenae) | Activity (Diabrotica balteata) | further results |
| --- | --- | --- | --- |
| CN1COCN(Cc2cnc(Cl)s2)/C1=N\[N+](=O)[O-] | Active | – | – |
| CC(=O)O[C@H]1CC(=O)OC(C)(C)[C@@H]2C[C@@H](O)[C@]3(C)[C@H]([C@@H](O)[C@H](OC(=O)c4cccnc4)[C@@]4(C)[C@H](c5ccoc5)C[C@H]5O[C@@]534)[C@@]12C | Active | Active | – |
| CCC(C)C(=O)OC1OC[C@@]23[C@H]4C(=O)[C@H](O)[C@@]5(C)[C@H](c6ccoc6)C[C@H]6O[C@]65[C@]4(C)[C@H](O)C[C@H]2[C@]1(C)[C@H](OC(C)=O)[C@H](O)[C@@H]3OC(C)=O (some centres not stated) [APHANASTATIN] | – | – | EC50 (P388): < 0.065 µg/mL |
| CC(=O)O[C@H]1CC(=O)OC(C)(C)[C@@H]2C[C@@H](OC(C)=O)[C@]3(C)[C@H]([C@@H](O)[C@H](O)[C@@]4(C)[C@H](c5ccoc5)C[C@H]5O[C@@]534)[C@@]12C | – | Active | – |
| COC(=O)N(C(=O)N1CO[C@@]2(C(=O)OC)Cc3cc(Cl)ccc3C2=N1)c1ccc(OC(F)(F)F)cc1 | Active | – | – |
| COc1cccc2c1C(=O)c1c(O)c3c(c(O)c1C2=O)C[C@@](O)(C(=O)CO)C[C@@H]3O[C@H]1C[C@H](N)[C@H](O)[C@H](C)O1 | – | – | Activity (SMMC-7721): Active; Activity (HepG2): Active |
| CC1(C)OC(=O)C=C[C@]2(C)[C@H]3[C@@H](O)[C@H](O)[C@@]4(C)[C@H](c5ccoc5)C[C@@H](O)[C@]45O[C@H](C[C@@H]12)[C@]35C | Active | Active | Activity (Caenorhabditis elegans): Active; Activity (Plutella xylostella): Active |
| CC(=O)O[C@@H]1C[C@H](O)[C@@]23CO[C@H](O)[C@]1(C)[C@@H]2C[C@@H](O)[C@]1(C)[C@@H]3C(=O)C[C@@]2(C)[C@H](c3ccoc3)C[C@H]3O[C@]312 [AMOORASTATIN] | – | – | EC50 (P388): < 0.065 µg/mL |
| CC1(C)OC(=O)C=C[C@]2(C)[C@H]3[C@@H](O)[C@H](O)[C@]4(C)[C@@H](C(=O)C[C@H]4c4ccoc4)[C@]3(C)[C@H](O)C[C@@H]12 | Active | Active | Activity (Caenorhabditis elegans): Active; Activity (Plutella xylostella): Active |
